Test results as given in ChEMBL document CHEMBL1127521, “CCK-A-selective tetrapeptides containing lys(N epsilon)-amide residues: favorable in vivo and in vitro effects of N-methylation at the aspartyl residue” (J Med Chem, 1994).
Square brackets hold non-standard residues; d marks the D form. Peptide text beside a SMILES is read from it. * marks the point of attachment. ξ: configuration not given here. Acryloyl(3-(3-pyridyl),E) = O=C(/C=C/c1cccnc1)*; NMeF = CN[C@@H](Cc1ccccc1)C(=O)O; ξW = NC(Cc1c[nH]c2ccccc12)C(=O)O; NMeD = CN[C@@H](CC(=O)O)C(=O)O; X1 = O=C(/C=C/c1ccc(O)cc1)*; X2 = O=C(/C=C/c1cccs1)*; Boc = CC(C)(C)OC(=O)*

What was measured:
[1] = molecular target: Cholecystokinin B receptor (Cavia porcellus); experiment: In vitro binding for inhibition of [125I]- Bolton-Hunter-CCK-8 binding in guinea pig cortex
[2] = test system: Rattus norvegicus; experiment: Compound was evaluated for Appetite suppression, based on intake of liquid diet by food-deprived rats for 1 h following intraperitoneal injection; format: functional; settings: ip
Procedure, shortened: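 Rats are food-deprived, dosed intraperitoneally, and their liquid diet intake over the following 1 h is measured as the appetite suppression read-out.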

[3] = molecular target: Cholecystokinin A receptor (Cavia porcellus); experiment: In vitro inhibition of [125I]CCK-8 binding to guinea pig pancreas
[4] = molecular target: T1, Cholecystokinin receptor type A (Cavia porcellus) (UniProt Q63931); experiment: Percent maximal stimulation of phosphatidylinositol hydrolysis in guinea pig pancreatic acini (CCK-A receptors) relative to CCK-8; format: functional
T1 sequence (whole entry): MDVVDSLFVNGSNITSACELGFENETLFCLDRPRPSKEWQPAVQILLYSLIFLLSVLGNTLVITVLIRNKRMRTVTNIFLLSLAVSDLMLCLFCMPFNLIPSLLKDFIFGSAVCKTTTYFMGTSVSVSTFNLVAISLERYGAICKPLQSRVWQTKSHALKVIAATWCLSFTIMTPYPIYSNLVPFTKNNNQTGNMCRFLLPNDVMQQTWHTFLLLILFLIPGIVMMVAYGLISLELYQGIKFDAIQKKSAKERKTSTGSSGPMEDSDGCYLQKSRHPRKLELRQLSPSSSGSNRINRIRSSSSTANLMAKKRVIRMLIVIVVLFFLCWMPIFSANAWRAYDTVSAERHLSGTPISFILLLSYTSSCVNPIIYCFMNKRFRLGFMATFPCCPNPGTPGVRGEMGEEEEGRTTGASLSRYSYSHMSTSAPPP
Procedure, shortened: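 Functional CCK-A assay in guinea pig pancreatic acini. Phosphatidylinositol hydrolysis is measured and expressed as percent of the maximal stimulation produced by CCK-8.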

SMILES | Hydrolysis [4] [%] | ED50 [2] [µmol/kg] | other results
CN(C(=O)[C@H](CC(=O)O)NC(=O)[C@H](CCCCNC(=O)/C=C/c1cccnc1)NC(=O)[C@H](Cc1c[nH]c2ccccc12)NC(=O)OC(C)(C)C)[C@@H](Cc1ccccc1)C(N)=O (Boc-WK(Acryloyl(3-(3-pyridyl),E))D[NMeF]-NH2) [listing 1 of 2 here] | – | – | IC50 [1]: 128 nM
CN(C(=O)[C@H](CC(=O)O)NC(=O)[C@H](CCCCNC(=O)/C=C/c1cccnc1)NC(=O)[C@H](Cc1c[nH]c2ccccc12)NC(=O)OC(C)(C)C)[C@@H](Cc1ccccc1)C(N)=O (Boc-WK(Acryloyl(3-(3-pyridyl),E))D[NMeF]-NH2) [listing 2 of 2 here] | – | 2.52 | –
CN(C(=O)[C@H](CCCCNC(=O)/C=C/c1cccnc1)NC(=O)[C@H](Cc1c[nH]c2ccccc12)NC(=O)OC(C)(C)C)[C@@H](CC(=O)O)C(=O)N[C@@H](Cc1ccccc1)C(N)=O (Boc-WK(Acryloyl(3-(3-pyridyl),E))[NMeD]F-NH2) [listing 1 of 2 here] | – | – | IC50 [3]: 41 nM; IC50 [1]: 10400 nM
CN(C(=O)[C@H](CCCCNC(=O)/C=C/c1cccnc1)NC(=O)[C@H](Cc1c[nH]c2ccccc12)NC(=O)OC(C)(C)C)[C@@H](CC(=O)O)C(=O)N[C@@H](Cc1ccccc1)C(N)=O (Boc-WK(Acryloyl(3-(3-pyridyl),E))[NMeD]F-NH2) [listing 2 of 2 here] | – | 0.036 | –
CN(C(=O)[C@H](CCCCNC(=O)/C=C/c1cccnc1)NC(=O)[C@H](Cc1c[nH]c2ccccc12)NC(=O)OC(C)(C)C)[C@@H](CC(=O)O)C(=O)N(C)[C@@H](Cc1ccccc1)C(N)=O (Boc-WK(Acryloyl(3-(3-pyridyl),E))[NMeD][NMeF]-NH2) [listing 1 of 2 here] | – | – | IC50 [3]: 50 nM
CN(C(=O)[C@H](CCCCNC(=O)/C=C/c1cccnc1)NC(=O)[C@H](Cc1c[nH]c2ccccc12)NC(=O)OC(C)(C)C)[C@@H](CC(=O)O)C(=O)N(C)[C@@H](Cc1ccccc1)C(N)=O (Boc-WK(Acryloyl(3-(3-pyridyl),E))[NMeD][NMeF]-NH2) [listing 2 of 2 here] | – | 0.016 | –
CN(C(=O)[C@H](CC(=O)O)NC(=O)[C@H](CCCCNC(=O)/C=C/c1ccc(O)cc1)NC(=O)[C@H](Cc1c[nH]c2ccccc12)NC(=O)OC(C)(C)C)[C@@H](Cc1ccccc1)C(N)=O (Boc-WK(X1)D[NMeF]-NH2) | – | 0.413 | –
CN(C(=O)[C@H](CCCCNC(=O)/C=C/c1ccc(O)cc1)NC(=O)[C@H](Cc1c[nH]c2ccccc12)NC(=O)OC(C)(C)C)[C@@H](CC(=O)O)C(=O)N[C@@H](Cc1ccccc1)C(N)=O (Boc-WK(X1)[NMeD]F-NH2) [listing 1 of 2 here] | – | – | IC50 [3]: 5 nM; IC50 [1]: 5810 nM
CN(C(=O)[C@H](CCCCNC(=O)/C=C/c1ccc(O)cc1)NC(=O)[C@H](Cc1c[nH]c2ccccc12)NC(=O)OC(C)(C)C)[C@@H](CC(=O)O)C(=O)N[C@@H](Cc1ccccc1)C(N)=O (Boc-WK(X1)[NMeD]F-NH2) [listing 2 of 2 here] | – | 0.018 | –
CN(C(=O)[C@H](CCCCNC(=O)/C=C/c1ccc(O)cc1)NC(=O)[C@H](Cc1c[nH]c2ccccc12)NC(=O)OC(C)(C)C)[C@@H](CC(=O)O)C(=O)N(C)[C@@H](Cc1ccccc1)C(N)=O (Boc-WK(X1)[NMeD][NMeF]-NH2) [listing 1 of 2 here] | – | – | IC50 [3]: 9 nM; IC50 [1]: 13600 nM
CN(C(=O)[C@H](CCCCNC(=O)/C=C/c1ccc(O)cc1)NC(=O)[C@H](Cc1c[nH]c2ccccc12)NC(=O)OC(C)(C)C)[C@@H](CC(=O)O)C(=O)N(C)[C@@H](Cc1ccccc1)C(N)=O (Boc-WK(X1)[NMeD][NMeF]-NH2) [listing 2 of 2 here] | – | 0.062 | –
CN(C(=O)[C@H](CC(=O)O)NC(=O)[C@H](CCCCNC(=O)/C=C/c1cccs1)NC(=O)[C@H](Cc1c[nH]c2ccccc12)NC(=O)OC(C)(C)C)[C@@H](Cc1ccccc1)C(N)=O (Boc-WK(X2)D[NMeF]-NH2) [listing 1 of 2 here] | – | – | IC50 [3]: 18 nM; IC50 [1]: 731 nM
CN(C(=O)[C@H](CC(=O)O)NC(=O)[C@H](CCCCNC(=O)/C=C/c1cccs1)NC(=O)[C@H](Cc1c[nH]c2ccccc12)NC(=O)OC(C)(C)C)[C@@H](Cc1ccccc1)C(N)=O (Boc-WK(X2)D[NMeF]-NH2) [listing 2 of 2 here] | – | 1.4 | –
CN(C(=O)[C@H](CCCCNC(=O)/C=C/c1cccs1)NC(=O)[C@H](Cc1c[nH]c2ccccc12)NC(=O)OC(C)(C)C)[C@@H](CC(=O)O)C(=O)N[C@@H](Cc1ccccc1)C(N)=O (Boc-WK(X2)[NMeD]F-NH2) [listing 1 of 2 here] | – | – | IC50 [3]: 35 nM; IC50 [1]: 4577 nM
CN(C(=O)[C@H](CCCCNC(=O)/C=C/c1cccs1)NC(=O)[C@H](Cc1c[nH]c2ccccc12)NC(=O)OC(C)(C)C)[C@@H](CC(=O)O)C(=O)N[C@@H](Cc1ccccc1)C(N)=O (Boc-WK(X2)[NMeD]F-NH2) [listing 2 of 2 here] | – | 0.012 | –
CN(C(=O)[C@H](CCCCNC(=O)/C=C/c1cccs1)NC(=O)[C@H](Cc1c[nH]c2ccccc12)NC(=O)OC(C)(C)C)[C@@H](CC(=O)O)C(=O)N(C)[C@@H](Cc1ccccc1)C(N)=O (Boc-WK(X2)[NMeD][NMeF]-NH2) [listing 1 of 2 here] | – | – | IC50 [3]: 32 nM; IC50 [1]: 10900 nM
CN(C(=O)[C@H](CCCCNC(=O)/C=C/c1cccs1)NC(=O)[C@H](Cc1c[nH]c2ccccc12)NC(=O)OC(C)(C)C)[C@@H](CC(=O)O)C(=O)N(C)[C@@H](Cc1ccccc1)C(N)=O (Boc-WK(X2)[NMeD][NMeF]-NH2) [listing 2 of 2 here] | – | 0.022 | –
CN(C(=O)[C@H](CC(=O)O)NC(=O)[C@H](CCCCNC(=O)/C=C/c1ccc(O)cc1)NC(=O)C(Cc1c[nH]c2ccccc12)NC(=O)OC(C)(C)C)[C@@H](Cc1ccccc1)C(N)=O (some centres not stated) (Boc-[ξW]K(X1)D[NMeF]-NH2) | 76 | – | –
CN(C(=O)[C@H](CCCCNC(=O)/C=C/c1ccc(O)cc1)NC(=O)C(Cc1c[nH]c2ccccc12)NC(=O)OC(C)(C)C)[C@@H](CC(=O)O)C(=O)N[C@@H](Cc1ccccc1)C(N)=O (some centres not stated) (Boc-[ξW]K(X1)[NMeD]F-NH2) | 101 | – | –

More lines, main results first:

Hydrolysis [4] [%] | SMILES | ED50 [2] [µmol/kg] | other results
88 | CN(C(=O)[C@H](CC(=O)O)NC(=O)[C@H](CCCCNC(=O)/C=C/c1cccnc1)NC(=O)C(Cc1c[nH]c2ccccc12)NC(=O)OC(C)(C)C)[C@@H](Cc1ccccc1)C(N)=O (some centres not stated) (Boc-[ξW]K(Acryloyl(3-(3-pyridyl),E))D[NMeF]-NH2) | – | –
98 | CN(C(=O)[C@H](CCCCNC(=O)/C=C/c1cccnc1)NC(=O)C(Cc1c[nH]c2ccccc12)NC(=O)OC(C)(C)C)[C@@H](CC(=O)O)C(=O)N[C@@H](Cc1ccccc1)C(N)=O (some centres not stated) (Boc-[ξW]K(Acryloyl(3-(3-pyridyl),E))[NMeD]F-NH2) | – | –
94 | CN(C(=O)[C@H](CCCCNC(=O)/C=C/c1cccnc1)NC(=O)C(Cc1c[nH]c2ccccc12)NC(=O)OC(C)(C)C)[C@@H](CC(=O)O)C(=O)N(C)[C@@H](Cc1ccccc1)C(N)=O (some centres not stated) (Boc-[ξW]K(Acryloyl(3-(3-pyridyl),E))[NMeD][NMeF]-NH2) | – | –
91 | CN(C(=O)[C@H](CCCCNC(=O)/C=C/c1ccc(O)cc1)NC(=O)C(Cc1c[nH]c2ccccc12)NC(=O)OC(C)(C)C)[C@@H](CC(=O)O)C(=O)N(C)[C@@H](Cc1ccccc1)C(N)=O (some centres not stated) (Boc-[ξW]K(X1)[NMeD][NMeF]-NH2) | – | –
84 | CN(C(=O)[C@H](CC(=O)O)NC(=O)[C@H](CCCCNC(=O)/C=C/c1cccs1)NC(=O)C(Cc1c[nH]c2ccccc12)NC(=O)OC(C)(C)C)[C@@H](Cc1ccccc1)C(N)=O (some centres not stated) (Boc-[ξW]K(X2)D[NMeF]-NH2) | – | –
95 | CN(C(=O)[C@H](CCCCNC(=O)/C=C/c1cccs1)NC(=O)C(Cc1c[nH]c2ccccc12)NC(=O)OC(C)(C)C)[C@@H](CC(=O)O)C(=O)N[C@@H](Cc1ccccc1)C(N)=O (some centres not stated) (Boc-[ξW]K(X2)[NMeD]F-NH2) | – | –
93 | CN(C(=O)[C@H](CCCCNC(=O)/C=C/c1cccs1)NC(=O)C(Cc1c[nH]c2ccccc12)NC(=O)OC(C)(C)C)[C@@H](CC(=O)O)C(=O)N(C)[C@@H](Cc1ccccc1)C(N)=O (some centres not stated) (Boc-[ξW]K(X2)[NMeD][NMeF]-NH2) | – | –
